Assay results as given in ChEMBL document CHEMBL1157095, “Antimalarial versus cytotoxic properties of dual drugs derived from 4-aminoquinolines and Mannich bases: interaction with DNA” (J Med Chem, 2010).
pIC50, pKd: −log10 of the molar value. The source made the active and inactive calls. No cut-off for these calls is given here.

Legend:
Nucleic Acid [1] = experiment: Binding affinity to pUC18 DNA at pH 7.5 by spectrofluorimetry analysis; type: nucleic-acid assay
How it was run: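 A 1-10 μM drug solution was titrated at room temperature with linearized pUC18 DNA (50% AT), 0.1-50 μM base pairs final, in TE buffer with 5 mM NaCl (ionic strength 12 mM). Fluorescence used excitation at 320 nm and emission at 340-500 nm, corrected for buffer and instrument response. Kd = DNA concentration giving half-bound drug.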

Plasmodium falciparum [2] = experiment: Antiplasmodial activity against chloroquine-susceptible Plasmodium falciparum Voll infected in human erythrocytes assessed as inhibition of [3H]hypoxanthine uptake after 48 hrs; type: functional, organism-based
How it was run: (§1)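 Strains were cultured in A-positive human blood in RPMI 1640 with 10% human serum, 25 mM HEPES and 25 mM NaHCO3, under 10% O2/5% CO2/85% N2 at 37 °C. Microtests used 0.5% parasitemia and 1.5% hematocrit. Tritiated hypoxanthine (1 μCi/well) was added at time zero, then 48 h incubation, freeze-thaw, harvest and scintillation counting. IC50 was taken by nonlinear regression against drug-free controls.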

Nucleic Acid [3] = experiment: Binding affinity to pUC18 DNA containing 50% AT assessed as maximum melting temperature at 1 uM by spectrophotometry analysis; type: nucleic-acid assay
How it was run: (§2)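 Drug at 1 μM was mixed with DNA at 15 μM base pairs (15:1 bp:drug) in TE with 5 mM NaCl. Absorbance at 260 nm was recorded from 30-97 °C at 0.5 °C/min, with readings every 0.5 °C. Curves were normalized, smoothed and differentiated. Tmmax = derivative peak maximum; Tmint = middle of the integrated area; Tm1/2 = middle of the peak at half height.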

Nucleic Acid [4] = experiment: Binding affinity to polydAdT DNA containing 100% AT assessed as maximum melting temperature at 1 uM by spectrophotometry analysis; type: nucleic-acid assay; how it was run: as §2
Plasmodium falciparum [5] = experiment: Antiplasmodial activity against chloroquine-susceptible Plasmodium falciparum L1 infected in human erythrocytes assessed as inhibition of [3H]hypoxanthine uptake after 48 hrs; type: functional, organism-based; how it was run: as §1
Plasmodium falciparum [6] = experiment: Antiplasmodial activity against chloroquine-susceptible Plasmodium falciparum FCR3 infected in human erythrocytes assessed as inhibition of [3H]hypoxanthine uptake after 48 hrs; type: functional, organism-based; how it was run: as §1
Plasmodium falciparum [7] = experiment: Antiplasmodial activity against chloroquine-susceptible Plasmodium falciparum K14 infected in human erythrocytes assessed as inhibition of [3H]hypoxanthine uptake after 48 hrs; type: functional, organism-based; how it was run: as §1
NCH89 = experiment: Antiproliferative activity against human carmustine-resistant NCH-89 cells assessed as BrdU incorporation after 48 hrs; type: functional, cell-based; conditions: NCH89, 48 h
How it was run: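 NCH89 glioblastoma cells were seeded at 7 × 10^3 cells/well in replicate wells for 24 h. Compound was then added at 0.1-100 μM. After 48 h, BrdU was added at 100 μM final, and incorporation was detected with a BrdU labeling/detection kit.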

Plasmodium falciparum [8] = experiment: Antiplasmodial activity against chloroquine-susceptible Plasmodium falciparum 8425 infected in human erythrocytes assessed as inhibition of [3H]hypoxanthine uptake after 48 hrs; type: functional, organism-based; how it was run: as §1
Plasmodium falciparum [9] = experiment: Antiplasmodial activity against chloroquine-susceptible Plasmodium falciparum D6 infected in human erythrocytes assessed as inhibition of [3H]hypoxanthine uptake after 48 hrs; type: functional, organism-based; how it was run: as §1
Plasmodium berghei [10] = experiment: Antiplasmodial activity against Plasmodium berghei ANKA infected in Swiss mice (Mus musculus) assessed as reduction of parasitaemia at 10 mg/kg, intraperitoneal every day for 4 days; type: functional; conditions: ip, 96 h
MRC5 = experiment: Cytotoxicity against human MRC5 after 3 days; type: cell-based; conditions: MRC5, 72 h
How it was run: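 MRC-5SV2 cells were grown in Earle's MEM with 5% FCSi and plated at about 10^4 cells/well. After 3 days of incubation, viability was read fluorimetrically with resazurin (ex 550/em 590 nm). Growth reduction was expressed relative to untreated control wells, and CC50 was derived.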

Nucleic Acid [11] = experiment: Binding affinity to polydAdT DNA containing 100% AT assessed as middle of the integrated surface melting temperature at 1 uM by spectrophotometry analysis; type: nucleic-acid assay; how it was run: as §2
Plasmodium falciparum [12] = experiment: Antiplasmodial activity against chloroquine-susceptible Plasmodium falciparum K2 infected in human erythrocytes assessed as inhibition of [3H]hypoxanthine uptake after 48 hrs; type: functional, organism-based; how it was run: as §1
Plasmodium falciparum [13] = experiment: Antiplasmodial activity against chloroquine-susceptible Plasmodium falciparum W2 infected in human erythrocytes assessed as inhibition of [3H]hypoxanthine uptake after 48 hrs; type: functional, organism-based; how it was run: as §1
Plasmodium falciparum [14] = experiment: Antiplasmodial activity against chloroquine-susceptible Plasmodium falciparum Bres infected in human erythrocytes assessed as inhibition of [3H]hypoxanthine uptake after 48 hrs; type: functional, organism-based; how it was run: as §1
Nucleic Acid [15] = experiment: Binding affinity to pUC18 DNA containing 50% AT assessed as middle of the integrated surface melting temperature at 1 uM by spectrophotometry analysis; type: nucleic-acid assay; how it was run: as §2
Nucleic Acid [16] = experiment: Binding affinity to polydAdT DNA containing 100% AT assessed as middle of the peak at half height melting temperature at 1 uM by spectrophotometry analysis; type: nucleic-acid assay; how it was run: as §2
Nucleic Acid [17] = experiment: Binding affinity to pUC18 DNA containing 50% AT assessed as middle of the peak at half height melting temperature at 1 uM by spectrophotometry analysis; type: nucleic-acid assay; how it was run: as §2
Plasmodium falciparum [18] = experiment: Antiplasmodial activity against chloroquine-susceptible Plasmodium falciparum PA infected in human erythrocytes assessed as inhibition of [3H]hypoxanthine uptake after 48 hrs; type: functional, organism-based; how it was run: as §1
Nucleic Acid [19] = experiment: Binding affinity to pUC18 DNA at pH 7.5 by UV-Vis spectrophotometry analysis; type: nucleic-acid assay
How it was run: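 A 10 μM drug solution was titrated at room temperature with linearized pUC18 DNA (50% AT), 0.1-50 μM base pairs final. Buffer was TE (10 mM Tris-HCl, 0.1 mM EDTA) with 5 mM NaCl, ionic strength 12 mM. UV-Vis absorption spectra were recorded at 220-380 nm. Kd = DNA concentration at which half the drug is bound.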

Plasmodium falciparum [20] = experiment: Antiplasmodial activity against chloroquine-susceptible Plasmodium falciparum FCM29 infected in human erythrocytes assessed as inhibition of [3H]hypoxanthine uptake after 48 hrs; type: functional, organism-based; how it was run: as §1
Plasmodium falciparum [21] = experiment: Antiplasmodial activity against chloroquine-susceptible Plasmodium falciparum NF54 infected in human erythrocytes assessed as inhibition of [3H]hypoxanthine uptake after 48 hrs; type: functional, organism-based
How it was run: (§3)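 Asynchronous ring-stage cultures in human A Rh+ erythrocytes (RPMI 1640, HEPES, NaHCO3, hypoxanthine, 0.5% Albumax II, 5% CO2, 37 C), 1% parasitemia; top final drug concentration 30 μM. After 24 h, [3H]-hypoxanthine (0.2 μCi/well) added, further 48 h incubation; plates freeze-thawed, harvested, uptake counted; IC50 calculated.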

Mus musculus [22] = experiment: Toxicity in ip dosed Swiss mouse assessed as mortality at 30 mg/kg, ip; type: organism-based; design: dose 30 mg/kg, route intraperitoneal; conditions: in vivo
How it was run: (§4)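 Peters 4-day suppressive test, P. berghei ANKA: 18-20 g mice infected iv with 2 × 10^6 parasitized red cells day 0; compounds freshly made in 10% DMSO in sterile PBS, given ip from 2 h postinfection and on days 1-3; daily dose 30 mg/kg or 50 mg/kg; deaths recorded.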

Plasmodium falciparum [23] = experiment: Antiplasmodial activity against chloroquine-resistant Plasmodium falciparum Dd2 infected in human erythrocytes assessed as inhibition of [3H]hypoxanthine uptake after 48 hrs; type: functional, organism-based
How it was run: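 Ring-stage infected erythrocytes (0.5% parasitemia, 2.5% hematocrit) exposed to compounds 48 h, then radioactive hypoxanthine 24 h; radioactivity in precipitable material taken as proliferation index for IC50.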

Plasmodium berghei [24] = experiment: Antiplasmodial activity against Plasmodium berghei ANKA infected in Swiss mice (Mus musculus) assessed as reduction of parasitaemia at 50 mg/kg, intraperitoneally daily for 4 days; type: functional, organism-based; design: dose 50 mg/kg
How it was run: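 Swiss mice (18-20 g) infected intravenously on day 0 with 2 × 10^6 P. berghei ANKA parasitized red cells. Compound was freshly prepared in 10% DMSO in sterile PBS and given ip, first 2 h postinfection, then on days +1-3 (4-day suppressive test). On day +4, parasitemia was counted microscopically on Giemsa-stained tail-blood films.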

Plasmodium falciparum [25] = experiment: Antiplasmodial activity against chloroquine, pyrimethamine, cycloguanil-resistant Plasmodium falciparum K1 infected in human erythrocytes assessed as inhibition of [3H]hypoxanthine uptake after 48 hrs; type: functional, organism-based; how it was run: as §3
Mus musculus [26] = experiment: Toxicity in ip dosed Swiss mouse assessed as mortality at 50 mg/kg, ip; type: organism-based; design: dose 50 mg/kg, route intraperitoneal; conditions: in vivo; how it was run: as §4
Plasmodium falciparum [27] = experiment: Antiplasmodial activity against chloroquine-susceptible Plasmodium falciparum 3D7 infected in human erythrocytes assessed as inhibition of [3H]hypoxanthine uptake after 48 hrs; type: functional, organism-based
How it was run: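 Culture in RPMI 1640 with 10% human serum, 25 mM HEPES, 25 mM NaHCO3, A-positive blood, 10% O2/5% CO2/85% N2, 37 C. Isotopic microtest: 0.5% parasitemia, 1.5% hematocrit, 1 μCi tritiated hypoxanthine at time zero, 48 h; freeze-thaw lysis, filter harvest, scintillation count. IC50 = 50% uptake versus drug-free control, nonlinear regression of log dose-response curves.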

SMILES	pKd (Nucleic Acid [1])	IC90 (Plasmodium falciparum [2]) [nM]	Tm (Nucleic Acid [3]) [°C]	Tm (Nucleic Acid [4]) [°C]	IC90 (Plasmodium falciparum [5]) [nM]	IC90 (Plasmodium falciparum [6]) [nM]	IC90 (Plasmodium falciparum [7]) [nM]	pIC50 (NCH89)	IC90 (Plasmodium falciparum [8]) [nM]	IC90 (Plasmodium falciparum [9]) [nM]	pIC50 (MRC5)	Tm (Nucleic Acid [11]) [°C]	IC90 (Plasmodium falciparum [12]) [nM]	IC90 (Plasmodium falciparum [13]) [nM]	IC90 (Plasmodium falciparum [14]) [nM]	Tm (Nucleic Acid [15]) [°C]	Tm (Nucleic Acid [16]) [°C]	Tm (Nucleic Acid [17]) [°C]	IC90 (Plasmodium falciparum [18]) [nM]	pKd (Nucleic Acid [19])	also measured
CCN(CC)CCCC(C)Nc1ccnc2cc(Cl)ccc12 (stereo unspecified) [CHLOROQUINE]	5.05	316	73.2	46.9	418	686	1130	4.39	59.2	44.4	4.19	46.6	912	693	614	73.7	47	74.7	483	5.12	inhibition in vivo at 10 mg/kg (Plasmodium berghei [10]): 98.9%
Clc1ccc2c(NCCNC(CCN3CCCCC3)c3ccccc3)ccnc2c1 (stereo unspecified)	5.40	68.4	73	46	73.5	73.1	205	5.25	12.8	16	5.10	46.4	105	74.6	76.7	74.4	46.5	75	68.9	6.00	pIC50 (Plasmodium falciparum [20]): 6.87; IC90 (Plasmodium falciparum [20]): 296 nM; pIC50 (Plasmodium falciparum [21]): 8.06; pIC50 (Plasmodium falciparum [2]): 7.41; Activity (Mus musculus [22]): Toxic; pIC50 (Plasmodium falciparum [5]): 7.36; pIC50 (Plasmodium falciparum [23]): 7.62; pIC50 (Plasmodium falciparum [6]): 7.35; pIC50 (Plasmodium falciparum [7]): 7.12; pIC50 (Plasmodium falciparum [8]): 8.10; pIC50 (Plasmodium falciparum [9]): 7.96; Activity (Plasmodium berghei [24]): Active; pIC50 (Plasmodium falciparum [12]): 7.24; pIC50 (Plasmodium falciparum [25]): 7.49; pIC50 (Plasmodium falciparum [13]): 7.36; pIC50 (Plasmodium falciparum [14]): 7.33; Activity (Mus musculus [26]): Toxic; pIC50 (Plasmodium falciparum [18]): 7.39; pIC50 (Plasmodium falciparum [27]): 8.00; IC90 (Plasmodium falciparum [27]): 15.8 nM
